Measured values reported in PubChem BioAssay.
Activity calls are given as the source filed them.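 The calls were made as follows, unless noted: active = NADPH fluorescence slope more negative than the mean of all samples by about 3 SD, 99.7% confidence; inactive = the rest.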

Experiments:
[1] = inhibitors of TNFa-induced NFkB p65 translocation, primary screen, imaging, HUVEC, MLSMR starter and 10KST1 sets (AID 438;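 active = inhibition above 20% together with a positive visual image hit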;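 also: compound added about 3h40 before a 20 min TNFalpha stimulation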;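 as to inhibition: signal is the nuclear over cytoplasmic p65 intensity ratio per well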); conditions: HUVEC TNFa-induced p65 nuclear translocation; cell count: measured here: nuclei count (cytotoxicity indicator), at 2.08 µM; inhibition: at 2 µM, stronger effect = higher value, 0% TNFa-plus-vehicle, 100% no-TNFa wells
[2] = reduction of polyQ htt aggregates in cells – imaging, exon1htt(103Q)mCFP cells, high-content imaging, primary screen (AID 483;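 active = visual image review flags a hit and inhibition of aggregation exceeds 20%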;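 also: compound exposure lasted 3 days before fixation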;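 as to nuclei count: percent of the per-plate median nuclei count of sample wells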); conditions: exon1htt(103Q)mCFP cell line, aggregate imaging, at 2 µM; inhibition of aggregation: stronger effect = higher value; nuclei count: measured here: cell count, toxicity
[3] = endothelial E-selectin expression blockers – imaging, HUVEC, immunofluorescence, MLSMR starter and 10KST1 sets, primary screen (AID 487;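 active = visually confirmed hit in the image check and inhibition above 20%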;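 as to inhibition: signal is fraction of cell area covered by stained E-selectin grains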;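 as to nuclei count: 100% = median nuclei count of all wells on the same plate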); conditions: HUVEC TNFalpha-induced E-selectin immunofluorescence imaging, at 2 µM; inhibition: stronger effect = higher value; nuclei count: measured here: cell number, toxicity
[4] = target: Voltage-gated potassium channel subunit beta-2 (Rattus norvegicus) (UniProt P62483); assay: inhibitors of rat Kvbeta2 reductase activity – biochemical, NADPH fluorescence, primary screen (AID 622;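 active = fluorescence slope higher than the sample average by over 3 SD, cut at about -0.22 in these data, passing the limit was not always enough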;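 also: slope of raw intensity against log time taken from 70 to 1610 s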); conditions: recombinant KvBeta, 4-cyanobenzaldehyde reduction, at 10 µM, stronger effect = higher value
[5] = target: Voltage-gated potassium channel subunit beta-2 (Rattus norvegicus) (UniProt P62483); assay: enhancers of rat Kvbeta2 NADPH turnover – biochemical, NADPH fluorescence, primary screen (AID 623); conditions: Recombinant KvBeta, NADPH fluorescence decrease slope, 10 min; at 10 µM; stronger effect = lower value;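 also: fluorescence intensity change per second fitted from 20 to 320 s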
[6] = target: Muscarinic acetylcholine receptor M4 (Homo sapiens) (UniProt P08173); assay: M4-linked GIRK flux change, two-sided – cell-based, HEK293 M4/GIRK, thallium flux, BTC-AM, M4 allosteric agonist project, primary screen (AID 625;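 active = fluorescence slope after compound addition differing from the mean of all tested samples at 99.7% confidence, mostly higher but some lower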;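 also: thallium influx through GIRK channels coupled to M4 in HEK293 cells with BTC-AM dye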); conditions: at 10 µM, actives lie on both sides
How it was run: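 Material: HEK293 cells with M4 receptor and GIRK channels; Times: cells overnight at 37 °C, BTC-AM loading 1 h, reads 2 min total; Technique: kinetic BTC-AM fluorescence sampled at 1 Hz, 10 s pre-addition baseline; Read-out basis: slope over 15–24 s of trace normalized to starting intensity; Controls: carbachol positive, DMSO negative.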

[7] = blockers of RIG-like receptor reporter activation – cell-based, Sendai virus stimulus, luciferase, 10K MLSCN set, TLR/RLR signaling modifier project, primary screen (AID 602276;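 active = inhibition at or above 50% at 10 µM; inactive = inhibition below 50%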;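 also: firefly luciferase from ISG56 promoter only with Renilla not read in this screen; 0% = Sendai virus plus DMSO and 100% = medium plus DMSO without virus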); conditions: HEK293 RL24 IRF3 luciferase reporter, at 10 µM, stronger effect = higher value
[8] = TLR3 IRF3 reporter activation blockers – cell-based, poly I:C stimulus, luciferase, 10K MLSCN set, primary screen (AID 602277;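 active = inhibition of the reporter signal at or above 50%; inactive = inhibition below 50%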); conditions: HEK293-TLR3 RL24 IRF3 luciferase reporter, at 10 µM, stronger effect = higher value

Sequence of Muscarinic acetylcholine receptor M4 (Homo sapiens) (P08173 whole entry, looked up): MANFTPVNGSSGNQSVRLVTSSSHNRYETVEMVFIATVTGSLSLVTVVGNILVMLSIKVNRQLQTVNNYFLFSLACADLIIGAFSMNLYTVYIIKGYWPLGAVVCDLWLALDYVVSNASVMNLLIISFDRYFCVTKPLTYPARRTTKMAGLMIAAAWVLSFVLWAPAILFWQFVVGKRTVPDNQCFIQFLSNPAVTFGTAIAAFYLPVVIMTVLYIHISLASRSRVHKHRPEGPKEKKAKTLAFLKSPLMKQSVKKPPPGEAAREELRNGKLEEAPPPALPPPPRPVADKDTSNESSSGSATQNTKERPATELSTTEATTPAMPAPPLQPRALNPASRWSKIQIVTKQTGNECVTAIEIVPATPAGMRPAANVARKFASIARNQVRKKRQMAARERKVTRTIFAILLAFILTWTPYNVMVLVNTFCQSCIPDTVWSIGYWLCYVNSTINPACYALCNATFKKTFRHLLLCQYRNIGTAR
Sequence of Voltage-gated potassium channel subunit beta-2 (Rattus norvegicus) (P62483 whole entry, looked up): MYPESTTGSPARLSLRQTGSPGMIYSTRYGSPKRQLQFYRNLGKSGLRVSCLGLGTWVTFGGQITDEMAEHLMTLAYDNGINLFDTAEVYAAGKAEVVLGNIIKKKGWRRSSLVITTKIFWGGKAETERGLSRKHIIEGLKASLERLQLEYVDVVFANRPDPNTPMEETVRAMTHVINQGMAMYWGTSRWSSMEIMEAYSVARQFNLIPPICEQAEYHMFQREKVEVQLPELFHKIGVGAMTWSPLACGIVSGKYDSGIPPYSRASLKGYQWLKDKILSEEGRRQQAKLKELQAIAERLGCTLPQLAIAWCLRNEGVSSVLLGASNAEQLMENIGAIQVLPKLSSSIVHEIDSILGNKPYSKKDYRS

Row | Compound | cell count [1] | inhibition [1] | inhibition of aggregation [2] | nuclei count [2] [%] | inhibition [3] | nuclei count [3] [%] | fluorescence slope [4] | NADPH fluorescence slope [5] | fluorescence slope [6] | inhibition [7] | inhibition [8]
1 | COc1ccc(CC(=O)Nc2ccc(-c3nnc(-c4ccc(C)cc4)o3)cc2)cc1 | 411 | 0.5% (inactive) | -17.7% (inactive) | 102 | -101% (inactive) | 109 | -0.454 (inactive) | -9.3e-06 (inactive) | 0.0071 (inactive) | 8.75% (inactive) | 18.4% (inactive)
2 | Nc1nonc1C(=O)NCCNCc1cc(Br)ccc1OCc1ccccc1F | 422 | -2.4% (inactive) | 18.5% (inactive) | 89.6 | -4.2% (inactive) | 123 | -0.574 (inactive) | -3.2e-05 (inactive) | 0.00396 (inactive) | -2.45% (inactive) | -30.4% (inactive)
3 | C/C(N)=C(/C#N)C(=O)COC(=O)COc1ccc(Cl)cc1 | 500 | 4.3% (inactive) | 11.4% (inactive) | 97.4 | -5.5% (inactive) | 105 | -0.414 (inactive) | 9.1e-05 (inactive) | 0.00641 (inactive) | 18.1% (inactive) | 23.1% (inactive)
4 | NC1=NC(c2ccc(Cl)cc2)n2c(nc3ccccc32)N1 (stereo not drawn) | 780 | 3.5% (inactive) | -8.4% (inactive) | 125 | -15.2% (inactive) | 113 | -0.584 (inactive) | 1.3e-05 (inactive) | 0.00539 (inactive) | 16.5% (inactive) | 18.6% (inactive)
5 | O=C(Nc1ccc(Cl)cc1)N1CCSCC1 | 358 | 6.3% (inactive) | -8.3% (inactive) | 104 | 37.4% (inactive) | 84.1 | -0.494 (inactive) | -3e-05 (inactive) | 0.00504 (inactive) | -2.29% (inactive) | -14.3% (inactive)
6 | N#Cc1ccc(CSc2nnc(-c3cnccn3)o2)cc1 | 489 | -15% (inactive) | -20.4% (inactive) | 106 | -60.9% (inactive) | 105 | -0.555 (inactive) | -5.1e-06 (inactive) | 0.00528 (inactive) | 2.28% (inactive) | 5.14% (inactive)
7 | CS(=O)(=O)c1ccc2nc(NC(=O)CCC(=O)c3cccs3)sc2c1 | 517 | 2.6% (inactive) | -3.8% (inactive) | 105 | -87.7% (inactive) | 95.8 | -0.594 (inactive) | 1.3e-06 (inactive) | 0.00448 (inactive) | 14.5% (inactive) | 4.68% (inactive)
8 | COCCn1c(=O)[nH]c2cc(C(=O)N3CCN(c4ccccc4OC)CC3)ccc2c1=O | 806 | -7.9% (inactive) | 5.5% (inactive) | 102 | -28.7% (inactive) | 117 | -0.44 (inactive) | 9.4e-06 (inactive) | 0.00559 (inactive) | 10.5% (inactive) | 12.4% (inactive)
9 | CC1CN(c2c3c(nc4ncnn24)CCCC3)CC(C)O1 (stereo not drawn) | 752 | 0% (inactive) | -14.4% (inactive) | 99.9 | -31.5% (inactive) | 106 | -0.481 (inactive) | 3.1e-05 (inactive) | 0.00504 (inactive) | 14.7% (inactive) | 21.5% (inactive)
10 | CCOC(=O)CSc1nnc(-c2cccnc2)n1Cc1ccccc1 | 568 | 16.6% (inactive) | 10.1% (inactive) | 97.1 | -105% (inactive) | 158 | -0.576 (inactive) | 1.1e-05 (inactive) | 0.00573 (inactive) | -4.13% (inactive) | 1.14% (inactive)
11 | COCCCNS(=O)(=O)c1ccc2c(c1)CCN2C(C)=O | 416 | 0.3% (inactive) | -9.3% (inactive) | 125 | -31.6% (inactive) | 139 | -0.578 (inactive) | 1.1e-05 (inactive) | 0.00611 (inactive) | 15.1% (inactive) | 15% (inactive)
12 | Cn1c(=O)c2c(nc(SCCCO)n2Cc2ccccc2Cl)n(C)c1=O | 531 | 7.2% (inactive) | -0.4% (inactive) | 96 | 41% (inactive) | 92.6 | -0.424 (inactive) | 3e-05 (inactive) | 0.00759 (inactive) | 7.16% (inactive) | 22.9% (inactive)
13 | c1ccc(CNc2ccc3c(c2)ncn3C2CCCCC2)nc1 | 171 | -4.9% (inactive) | 20% (inactive) | 78.3 | -12.5% (inactive) | 97 | -0.58 (inactive) | 4.2e-05 (inactive) | 0.00406 (inactive) | -10.6% (inactive) | -24.3% (inactive)
14 | Cc1cccc(C)c1OCc1nnc2c3cnn(C)c3ncn12 | 456 | 8.1% (inactive) | -5.7% (inactive) | 97.5 | -299% (inactive) | 125 | -0.533 (inactive) | -0.000169 (inactive) | 0.0037 (inactive) | -9.31% (inactive) | -26.9% (inactive)
15 | N#CCSc1nc(-c2ccccc2)cs1 | 371 | 5% (inactive) | 1.3% (inactive) | 103 | -25.1% (inactive) | 109 | -0.566 (inactive) | -1.8e-05 (inactive) | 0.0051 (inactive) | -34.5% (inactive) | -75.5% (inactive)
16 | CC(C)(C)C1CCc2c(sc3c2C(=O)NC(c2ccco2)N3)C1 (stereo not drawn) | 639 | -34.8% (inactive) | 14.3% (inactive) | 125 | 15.7% (inactive) | 97 | -0.506 (inactive) | 2.4e-05 (inactive) | 0.00491 (inactive) | -39.4% (inactive) | -133% (inactive)
17 | c1ccc(-c2cn3c4c(sc3n2)CCCC4)cc1 | 789 | -4.8% (inactive) | 40% (inactive) | 118 | -34.8% (inactive) | 116 | -0.493 (inactive) | -7.1e-06 (inactive) | 0.00593 (inactive) | 5.66% (inactive) | 71.3% (active)
18 | O=C(Nc1nnc(C2CCCCC2)s1)c1cccs1 | 511 | -8.1% (inactive) | -2.9% (inactive) | 108 | -77.2% (inactive) | 121 | -0.437 (inactive) | -2.3e-05 (inactive) | 0.00416 (inactive) | -37.9% (inactive) | -113% (inactive)
19 | O=C(NC(C(=O)c1ccccc1)n1ccc(=O)[nH]c1=O)c1ccccc1 (stereo not drawn) | 596 | -5.6% (inactive) | -13% (inactive) | 104 | -6.1% (inactive) | 104 | -0.449 (inactive) | -9.3e-05 (inactive) | 0.00666 (inactive) | 6.2% (inactive) | 12% (inactive)
20 | Nc1cc(-c2ccccc2)ccc1O | 329 | 6.3% (inactive) | 33.9% (active) | 88.4 | -40.6% (inactive) | 103 | -0.314 (inactive) | -1.6e-05 (inactive) | 0.00771 (inactive) | -0.254% (inactive) | 1.06% (inactive)
21 | CCOc1cc(C(=O)NCC2CCCO2)cc(OCC)c1OCC (stereo not drawn) | 430 | -9.3% (inactive) | -3.9% (inactive) | 106 | -133% (inactive) | 102 | -0.213 (inactive) | -3.4e-05 (inactive) | 0.00818 (inactive) | 15.1% (inactive) | 9.52% (inactive)
22 | CCOC(=O)c1c(NC(=O)CSc2nc3c(c(=O)n(C)c(=O)n3C)n2C(C)C)sc(C)c1C | 547 | 1.2% (inactive) | 17.1% (inactive) | 110 | 26.4% (inactive) | 82.3 | -0.564 (inactive) | -2.9e-05 (inactive) | 0.00617 (inactive) | 18% (inactive) | 20.6% (inactive)
23 | COC(=O)c1ccccc1NC(=O)C1CCCCC1C(=O)O (stereo not drawn) | 266 | 2.8% (inactive) | 15.8% (inactive) | 98.8 | -39.2% (inactive) | 85.6 | -0.556 (inactive) | -2.1e-05 (inactive) | 0.00471 (inactive) | 12.8% (inactive) | 11.6% (inactive)
24 | CCOC(=O)C1CCN(C(=O)CSc2cc(=O)n(CC)c3ccccc23)CC1 | 378 | 2.2% (inactive) | -0.2% (inactive) | 110 | -26.1% (inactive) | 111 | -0.629 (inactive) | 6.5e-05 (inactive) | 0.00567 (inactive) | -0.518% (inactive) | 38.8% (inactive)
25 | COc1ccccc1Nc1nc(N)nc(CSc2nccc(C)n2)n1 | 701 | -8.6% (inactive) | -9.5% (inactive) | 99.9 | 28.3% (inactive) | 112 | -0.546 (inactive) | 4.7e-05 (inactive) | 0.00561 (inactive) | 11.6% (inactive) | 5.69% (inactive)
26 | COc1ccc(C2CC(=O)c3c(C)nc(N4CCN(c5ccccc5)CC4)nc3C2)cc1 (stereo not drawn) | 598 | 5.6% (inactive) | -5.3% (inactive) | 109 | 29.4% (inactive) | 108 | -0.574 (inactive) | -4.7e-05 (inactive) | 0.00457 (inactive) | 8.81% (inactive) | -8.5% (inactive)
27 | O=C(Nc1ccc(N2CCOCC2)cc1)Nc1ccc2nc(-c3ccco3)c(-c3ccco3)nc2c1 | 695 | -0.7% (inactive) | -8.6% (inactive) | 98.1 | -177% (inactive) | 140 | -0.516 (inactive) | -5.3e-05 (inactive) | 0.00225 (inactive) | 38.7% (inactive) | 0.682% (inactive)
28 | CC1=C(C(=O)OCCOC(C)C)C(c2cc3c(cc2Br)OCO3)C2=C(CCCC2=O)N1 (stereo not drawn) | 446 | 0.2% (inactive) | 8.5% (inactive) | 41.8 | -37.4% (inactive) | 105 | -0.485 (inactive) | 6.8e-05 (inactive) | 0.00686 (inactive) | 20.8% (inactive) | 26.6% (inactive)
